Test system: not listed separately
Assay: Growth inhibition of Chinese hamster PC43-10 cells expressing reduced folate carrier incubated for 96 hrs by CellTiter-blue cell viability assay
Format: functional, cell-based
Details: Cricetulus griseus, PC43-10, 96 h

Row | Structure (SMILES) | IC50 [nM]
1 | Nc1nc2[nH]c(CCCCc3sccc3C(=O)N[C@@H](CCC(=O)O)C(=O)O)cc2c(=O)[nH]1 | > 1000
2 | Nc1nc2[nH]c(CCCCc3ccsc3C(=O)N[C@@H](CCC(=O)O)C(=O)O)cc2c(=O)[nH]1 | > 1000
3 | Nc1nc2[nH]c(CCCCc3cscc3C(=O)N[C@@H](CCC(=O)O)C(=O)O)cc2c(=O)[nH]1 | > 1000

Test system: R2
Assay: Growth inhibition of Chinese hamster R2 cells expressing empty vector control incubated for 96 hrs by CellTiter-blue cell viability assay
Details: Cricetulus griseus, R2, 96 h

Row | Structure (SMILES) | IC50 [nM]
4 | Nc1nc2[nH]c(CCCCc3sccc3C(=O)N[C@@H](CCC(=O)O)C(=O)O)cc2c(=O)[nH]1 | > 1000
5 | Nc1nc2[nH]c(CCCCc3ccsc3C(=O)N[C@@H](CCC(=O)O)C(=O)O)cc2c(=O)[nH]1 | > 1000
6 | Nc1nc2[nH]c(CCCCc3cscc3C(=O)N[C@@H](CCC(=O)O)C(=O)O)cc2c(=O)[nH]1 | > 1000

Test system: R2
Assay: Growth inhibition of Chinese hamster R2 cells deficient in reduced folate carrier and human folate receptor alpha incubated for 96 hrs by CellTiter-blue cell viability assay
Format: cell-based, Cricetulus griseus
Details: R2, 96 h

Row | Structure (SMILES) | IC50 [nM]
7 | Nc1nc2[nH]c(CCCCc3sccc3C(=O)N[C@@H](CCC(=O)O)C(=O)O)cc2c(=O)[nH]1 | > 1000
8 | Nc1nc2[nH]c(CCCCc3ccsc3C(=O)N[C@@H](CCC(=O)O)C(=O)O)cc2c(=O)[nH]1 | > 1000
9 | Nc1nc2[nH]c(CCCCc3cscc3C(=O)N[C@@H](CCC(=O)O)C(=O)O)cc2c(=O)[nH]1 | > 1000

Test system: not listed separately
Assay: Growth inhibition of Chinese hamster RT16 cells expressing human folate receptor alpha incubated for 96 hrs in presence of folic acid by CellTiter-blue cell viability assay
Format: functional, cell-based
Details: Cricetulus griseus, RT16, 96 h

Row | Structure (SMILES) | IC50 [nM]
10 | Nc1nc2[nH]c(CCCCc3sccc3C(=O)N[C@@H](CCC(=O)O)C(=O)O)cc2c(=O)[nH]1 | > 1000
11 | Nc1nc2[nH]c(CCCCc3ccsc3C(=O)N[C@@H](CCC(=O)O)C(=O)O)cc2c(=O)[nH]1 | > 1000
12 | Nc1nc2[nH]c(CCCCc3cscc3C(=O)N[C@@H](CCC(=O)O)C(=O)O)cc2c(=O)[nH]1 | > 1000

Test system: KB
Assay: Growth inhibition of human KB cells endogenously expressing RFC/FRalpha/PCFT in presence of folic acid incubated for 96 hrs by CellTiter-blue cell viability assay
Format: functional, cell-based
Details: not given

Row | IC50 [nM] | Structure (SMILES)
13 | > 1000 | Nc1nc2[nH]c(CCCCc3sccc3C(=O)N[C@@H](CCC(=O)O)C(=O)O)cc2c(=O)[nH]1
14 | > 1000 | Nc1nc2[nH]c(CCCCc3ccsc3C(=O)N[C@@H](CCC(=O)O)C(=O)O)cc2c(=O)[nH]1
15 | > 1000 | Nc1nc2[nH]c(CCCCc3cscc3C(=O)N[C@@H](CCC(=O)O)C(=O)O)cc2c(=O)[nH]1

Test system: IGROV-1
Assay: Growth inhibition of human IGROV1 cells endogenously expressing RFC/FRalpha/PCFT in presence of folic acid incubated for 96 hrs by CellTiter-blue cell viability assay
Format: functional, cell-based
Details: IGROV-1, 96 h

Row | Structure (SMILES) | IC50 [nM]
16 | Nc1nc2[nH]c(CCCCc3cscc3C(=O)N[C@@H](CCC(=O)O)C(=O)O)cc2c(=O)[nH]1 | > 1000

Test system: not listed separately
Assay: Growth inhibition of Chinese hamster RT16 cells expressing human folate receptor alpha incubated for 96 hrs by CellTiter-blue cell viability assay
Format: functional, cell-based
Details: Cricetulus griseus, RT16, 96 h

Row | Structure (SMILES) | IC50 [nM]
17 | Nc1nc2[nH]c(CCCCc3sccc3C(=O)N[C@@H](CCC(=O)O)C(=O)O)cc2c(=O)[nH]1 | > 1000
18 | Nc1nc2[nH]c(CCCCc3ccsc3C(=O)N[C@@H](CCC(=O)O)C(=O)O)cc2c(=O)[nH]1 | > 1000
19 | Nc1nc2[nH]c(CCCCc3cscc3C(=O)N[C@@H](CCC(=O)O)C(=O)O)cc2c(=O)[nH]1 | 147

Test system: R2
Assay: Growth inhibition of Chinese hamster R2 cells expressing human PCFT incubated for 96 hrs by CellTiter-blue cell viability assay
Format: functional, cell-based, Cricetulus griseus
Details: R2, 96 h
How it was run: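 R2/hPCFT4 CHO cells maintained beforehand in folate-free RPMI 1640 with dialyzed FBS, 25 nM LCV and G418. Assay: ~2500–5000 cells/well in folate-free RPMI 1640 (pH 7.2) with 25 nM LCV, 10% dialyzed FBS, antibiotics and L-glutamine, over a range of drug concentrations.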

Row | Structure (SMILES) | IC50 [nM]
20 | Nc1nc2[nH]c(CCCCc3sccc3C(=O)N[C@@H](CCC(=O)O)C(=O)O)cc2c(=O)[nH]1 | > 1000
21 | Nc1nc2[nH]c(CCCCc3ccsc3C(=O)N[C@@H](CCC(=O)O)C(=O)O)cc2c(=O)[nH]1 | > 1000
22 | Nc1nc2[nH]c(CCCCc3cscc3C(=O)N[C@@H](CCC(=O)O)C(=O)O)cc2c(=O)[nH]1 | > 1000

Test system: KB
Assay: Growth inhibition of human KB cells endogenously expressing RFC/FRalpha/PCFT incubated for 96 hrs by CellTiter-blue cell viability assay
Format: functional, cell-based
Details: not given

Row | IC50 [nM] | Structure (SMILES)
23 | 171 | Nc1nc2[nH]c(CCCCc3sccc3C(=O)N[C@@H](CCC(=O)O)C(=O)O)cc2c(=O)[nH]1
24 | 267 | Nc1nc2[nH]c(CCCCc3ccsc3C(=O)N[C@@H](CCC(=O)O)C(=O)O)cc2c(=O)[nH]1
25 | 35.3 | Nc1nc2[nH]c(CCCCc3cscc3C(=O)N[C@@H](CCC(=O)O)C(=O)O)cc2c(=O)[nH]1

Test system: IGROV-1
Assay: Growth inhibition of human IGROV1 cells endogenously expressing RFC/FRalpha/PCFT incubated for 96 hrs by CellTiter-blue cell viability assay
Format: functional, cell-based
Details: IGROV-1, 96 h

Row | Structure (SMILES) | IC50 [nM]
26 | Nc1nc2[nH]c(CCCCc3cscc3C(=O)N[C@@H](CCC(=O)O)C(=O)O)cc2c(=O)[nH]1 | 103
